Measurements reported in ChEMBL document CHEMBL1125911, “Synthesis and biological activity of new HMG-CoA reductase inhibitors. 3. Lactones of 6-phenoxy-3,5-dihydroxyhexanoic acids” (J Med Chem, 1991).

Legend:
[1] = biological target: T1, 3-hydroxy-3-methylglutaryl-coenzyme A reductase (Rattus norvegicus, UniProt P51639); experiment: In vitro inhibition of solubilized HMG-CoA reductase in rat liver.
T1 sequence (P51639 whole entry): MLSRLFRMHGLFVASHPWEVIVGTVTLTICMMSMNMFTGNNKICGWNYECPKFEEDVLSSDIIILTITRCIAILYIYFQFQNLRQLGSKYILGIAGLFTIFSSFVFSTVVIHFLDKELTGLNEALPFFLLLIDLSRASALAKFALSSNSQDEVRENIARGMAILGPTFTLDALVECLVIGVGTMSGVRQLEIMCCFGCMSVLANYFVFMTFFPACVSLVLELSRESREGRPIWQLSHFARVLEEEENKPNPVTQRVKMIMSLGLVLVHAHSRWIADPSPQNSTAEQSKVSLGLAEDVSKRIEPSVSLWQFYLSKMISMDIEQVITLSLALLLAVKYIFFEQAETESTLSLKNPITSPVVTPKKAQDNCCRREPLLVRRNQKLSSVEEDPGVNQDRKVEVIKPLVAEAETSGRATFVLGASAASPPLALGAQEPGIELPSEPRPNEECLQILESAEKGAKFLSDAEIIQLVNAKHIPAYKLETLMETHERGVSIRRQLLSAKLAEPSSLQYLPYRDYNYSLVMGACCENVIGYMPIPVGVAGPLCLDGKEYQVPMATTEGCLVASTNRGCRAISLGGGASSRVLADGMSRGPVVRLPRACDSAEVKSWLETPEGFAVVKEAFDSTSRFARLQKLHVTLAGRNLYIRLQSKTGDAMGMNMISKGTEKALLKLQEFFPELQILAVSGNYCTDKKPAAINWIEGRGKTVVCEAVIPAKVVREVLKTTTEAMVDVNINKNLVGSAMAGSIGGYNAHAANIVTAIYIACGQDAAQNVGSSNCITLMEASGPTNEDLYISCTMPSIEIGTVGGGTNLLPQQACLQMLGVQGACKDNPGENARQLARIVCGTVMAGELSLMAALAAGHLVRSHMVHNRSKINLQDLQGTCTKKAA

[2] = biological target: T2, 3-hydroxy-3-methylglutaryl-coenzyme A reductase (Homo sapiens, UniProt P04035); experiment: Inhibition of the incorporation of sodium [14C]acetate into cholesterol in HEP G2 cells.; assay type: functional, cell-based, HepG2
T2 sequence (P04035 whole entry): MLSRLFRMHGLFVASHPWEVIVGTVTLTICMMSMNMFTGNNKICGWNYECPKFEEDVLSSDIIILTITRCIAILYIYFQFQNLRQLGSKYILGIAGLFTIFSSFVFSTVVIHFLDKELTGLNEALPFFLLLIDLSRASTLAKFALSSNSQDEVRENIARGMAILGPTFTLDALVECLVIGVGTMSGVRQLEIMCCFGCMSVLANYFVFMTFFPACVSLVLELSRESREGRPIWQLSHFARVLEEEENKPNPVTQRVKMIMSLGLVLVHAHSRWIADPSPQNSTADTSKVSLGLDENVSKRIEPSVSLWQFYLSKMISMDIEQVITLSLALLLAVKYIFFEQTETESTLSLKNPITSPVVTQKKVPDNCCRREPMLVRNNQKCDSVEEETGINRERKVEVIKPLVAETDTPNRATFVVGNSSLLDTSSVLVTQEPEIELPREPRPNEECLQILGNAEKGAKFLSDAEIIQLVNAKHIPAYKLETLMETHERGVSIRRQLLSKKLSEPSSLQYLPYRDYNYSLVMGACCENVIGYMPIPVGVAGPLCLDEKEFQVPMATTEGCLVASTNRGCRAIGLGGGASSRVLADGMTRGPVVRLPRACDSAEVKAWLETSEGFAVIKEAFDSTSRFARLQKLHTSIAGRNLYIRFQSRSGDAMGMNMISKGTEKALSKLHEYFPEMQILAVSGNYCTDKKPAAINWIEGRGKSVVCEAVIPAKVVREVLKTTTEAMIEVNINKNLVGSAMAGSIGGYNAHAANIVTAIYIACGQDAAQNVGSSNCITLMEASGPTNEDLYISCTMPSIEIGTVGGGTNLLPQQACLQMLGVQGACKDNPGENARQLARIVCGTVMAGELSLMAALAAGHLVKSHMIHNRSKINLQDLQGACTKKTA

[3] = species on record: Rattus norvegicus; experiment: Potency relative to mevinolin was determined with respect to IC50. […]; assay type: functional
[4] = biological target: T3, 3-hydroxy-3-methylglutaryl-coenzyme A reductase (Homo sapiens) (UniProt P04035); experiment: (§1) Inhibition of HMG-CoA reductase compared to mevinolin.; assay type: functional
T3 sequence (whole entry): T2 sequence (P04035 whole entry)
Procedure, shortened: (§2)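 Solubilized, partially purified rat liver HMG-CoA reductase. IC50 from four or five inhibitor concentrations. Relative potency compared IC50 with mevinolin (set to 100), corrected for molecular weight.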

[5] = system: Rattus norvegicus; experiment: In vivo inhibition of hepatic cholesterol de novo synthesis in rat after oral administration of 5 mg/kg dose; assay type: functional
[6] = system: Oryctolagus cuniculus; experiment: Tested in vivo for hypocholesterolemic activity by measuring its ability to decrease serum total cholesterol, after oral administration of 10 mg/kg body wt. per day in normolipidemic NZW rabbits; assay type: functional
Procedure, shortened: (§3)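 NZW rabbits (n = 5 or 6) dosed orally daily for 10 days. Serum total cholesterol reported as % change versus control. For 20 mg/kg, that dose was given on days 11-20 after 10 mg/kg, with the value read on day 20. Error given as SEM.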

[7] = biological target: T1, 3-hydroxy-3-methylglutaryl-coenzyme A reductase; experiment: In vitro inhibition of HMG-CoA reductase in solubilized rat liver.
[8] = species on record: Rattus norvegicus; experiment: Compound was tested for inhibition of microsomal lipid peroxidation and the potency relative to terbufucine was determined; assay type: functional
Procedure, shortened: (§4)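 Rat liver microsomes in 50 mM Tris-HCl pH 7.4 with 100 mM KCl and 6.0 mM MgCl2, final protein 0.4 mg/mL. Peroxidation was started with ADP (2 mM)/FeCl3 (10 μM) plus an NADPH-regenerating system. Incubation 30 min at 37 °C with shaking. Thiobarbituric acid reactive substances were read at 535 nm.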

[9] = biological target: T4, 3-hydroxy-3-methylglutaryl-coenzyme A reductase (Rattus norvegicus) (UniProt P51639); experiment: as §1; procedure, shortened: as §2
T4 sequence (whole entry): T1 sequence (P51639 whole entry)

[10] = species on record: Rattus norvegicus; experiment: In vitro inhibition of microsomal lipid peroxidation at 10e-5 M conc.; assay type: functional; procedure, shortened: as §4
[11] = species on record: Sus scrofa; experiment: Compound was tested for inhibition of Cu2+ catalyzed LDL oxidation and the potency relative to terbufucine was determined; assay type: functional
Procedure, shortened: (§5)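 Porcine plasma LDL isolated by sequential ultracentrifugation (density 1.019-1.063 g/mL), dialysed against PBS pH 7.4, then diluted to 0.1 mg/mL protein. Preincubated 1 h at 37 °C under N2 with compound in ethanol. Oxidised with 5 μM Cu2+ for 2 h at 37 °C in air. Fluorescence read at ex 365/em 430 nm.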

[12] = species on record: Sus scrofa; experiment: In vitro inhibition of Cu2+ catalyzed LDL oxidation; assay type: functional; procedure, shortened: as §5
[13] = system: Canis familiaris; experiment: Tested in vivo for hypocholesterolemic activity by measuring its ability to decrease serum LDL-cholesterol, after oral administration of 25 mg/kg per day for 14 days in male Beagle dogs.; assay type: functional, Canis lupus familiaris
Procedure, shortened: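 Male beagle dogs (n = 4) given neat compound in gelatine capsules daily at 3:00 p.m.; controls received empty capsules. After an overnight fast, venous blood was drawn at 8:00 a.m. Serum lipoproteins were separated by ultracentrifugation (densities 1.006/1.063/1.21). LDL-cholesterol reported as % change versus control.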

[14] = species on record: Rattus norvegicus; experiment: In vitro inhibition of microsomal lipid peroxidation; assay type: functional; procedure, shortened: as §4
[15] = system: Oryctolagus cuniculus; experiment: Tested in vivo for hypocholesterolemic activity by measuring its ability to decrease serum total cholesterol, after oral administration of 5 mg/kg body wt. per day in normolipidemic NZW rabbits; assay type: functional; procedure, shortened: as §3
[16] = species on record: Sus scrofa; experiment: In vitro inhibition of Cu2+ catalyzed LDL oxidation at 10e-5 M conc.; assay type: functional; procedure, shortened: as §5
[17] = system: Oryctolagus cuniculus; experiment: Tested in vivo for hypocholesterolemic activity by measuring its ability to decrease serum total cholesterol, after oral administration of 50 mg/kg body wt. per day in normolipidemic NZW rabbits; assay type: functional; procedure, shortened: as §3
[18] = system: Rattus norvegicus; experiment: Compound was tested for effect on body weight after oral administration of 100 mg/kg in male rats.; assay type: functional
Procedure, shortened: (§6)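 Male HOE:WISKf (SPF 71) rats, initial body weight over 180 g, n = 10 per group, dosed once daily in the morning by gavage in polyethylene glycol 400 for 7 days; controls received vehicle. Fasted after last dose, bled retroorbitally 24 h later under mild ether. Liver and body weight recorded. Pooled group serum was ultracentrifuged into VLDL (<1.006), LDL (1.006-1.04) and HDL (1.04-1.21). Values are % change versus control.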

[19] = system: Rattus norvegicus; experiment: Compound was tested for effect on serum VLDL after oral administration of 100 mg/kg in male rats; assay type: functional; procedure, shortened: as §6
[20] = system: Rattus norvegicus; experiment: Compound was tested for effect on serum LDL after oral administration of 100 mg/kg in male rats; assay type: functional; procedure, shortened: as §6
[21] = system: Rattus norvegicus; experiment: Compound was tested for effect on serum HDL after oral administration of 100 mg/kg in male rats; assay type: functional; procedure, shortened: as §6
[22] = system: Rattus norvegicus; experiment: Compound was tested for effect on liver weight after oral administration of 100 mg/kg in male rats.; assay type: functional; procedure, shortened: as §6

O=C(O)C[C@H](O)C[C@H](O)/C=C/c1c(Cl)cc(Cl)cc1-c1ccc(F)cc1
IC50 [1]: 4.5 nM

CC(C)c1cc(-c2ccc(F)cc2)c(OCC2C[C@@H](O)CC(=O)O2)c(C(C)C)c1 (stereo partly drawn)
IC50 [2]: 1.8 nM | Relative potency [3]: 103 | Relative potency [4]: 250 | Cholesterol [5]: 11.4% | Change [6]: -30%

CC(C)c1c(O)c(C(C)C)c(C(C)C)c(OCC(O)C[C@@H](O)CC(=O)[O-])c1-c1ccc(F)cc1.[Na+] (stereo partly drawn)
IC50 [7]: 20 nM | Relative potency [8]: < 0.1 | IC50 [2]: 5.6 nM | Relative potency [9]: 34 | Relative potency [4]: 900 | inhibition [10]: 27% | Relative potency [11]: 10 | IC50 [12]: 1100 nM

CC(C)c1cc(-c2ccc(F)cc2)cc(-c2ccc(F)cc2)c1OCC(O)C[C@@H](O)CC(=O)[O-].[Na+] (stereo partly drawn)
IC50 [7]: 17 nM | IC50 [2]: 55 nM | Relative potency [9]: 43 | Relative potency [4]: 90 | Change [13]: 3%

CC(=O)Oc1c(-c2ccc(F)cc2)c(C(C)C)c(O)c(C(C)C)c1C(C)C
Relative potency [8]: 4 | inhibition [10]: 98% | Relative potency [11]: 73 | IC50 [12]: 150 nM | IC50 [14]: 2800 nM

CC(C)c1c(CCC(O)C[C@@H](O)CC(=O)O)c(-c2ccc(F)cc2)cn1-c1ccccc1 (stereo partly drawn)
IC50 [1]: 3 nM

CC(C)c1cc(Sc2ccc(F)cc2)cc(-c2ccc(F)cc2)c1OCC(O)C[C@@H](O)CC(=O)[O-].[Na+] (stereo partly drawn)
IC50 [7]: 6 nM | Relative potency [8]: < 0.1 | IC50 [2]: 0.5 nM | Change [15]: -46% | Relative potency [4]: 10000 | inhibition [10]: < 10% | inhibition at 10 µM [16]: 41% | Relative potency [11]: 0.1 | IC50 [12]: > 10000 nM

O=C1C[C@H](O)CC(COc2c(Cl)cc(Cl)cc2C(c2ccc(F)cc2)c2ccc(F)cc2)O1 (stereo partly drawn)
Relative potency [3]: 40 | Cholesterol [5]: 65.6%

Cc1cc(C)c(OCC2C[C@@H](O)CC(=O)O2)c(C(c2ccc(F)cc2)c2ccc(F)cc2)c1 (stereo partly drawn)
Relative potency [3]: 33 | Cholesterol [5]: 71.6% | Change [17]: -19%

CC(C)c1cc(Sc2ccc(F)cc2)cc(-c2ccc(F)cc2)c1O
Relative potency [8]: 3 | inhibition [10]: 95% | Relative potency [11]: 11 | IC50 [12]: 1000 nM | IC50 [14]: 3000 nM

O=C1C[C@H](O)CC(COc2c(Cl)cc(Cl)cc2CC2CCCCC2)O1 (stereo partly drawn)
Relative potency [3]: 74 | Cholesterol [5]: 36.4% | Change [17]: -11%

CC(C)c1cc(C(C)(C)C)cc(-c2ccc(F)cc2)c1OCC1C[C@@H](O)CC(=O)O1 (stereo partly drawn)
Relative potency [3]: 6 | Cholesterol [5]: 95.7% | Change [6]: -15%

Cc1c(CCC(O)C[C@@H](O)CC(=O)O)c(-c2ccc(F)cc2)cn1-c1ccccc1 (stereo partly drawn)
IC50 [1]: 35 nM

CC(=O)Oc1c(C(C)C)c(-c2ccc(F)cc2)c(O)c(C(C)C)c1C(C)C
Relative potency [8]: 2 | inhibition [10]: 83% | IC50 [14]: 4800 nM

Cc1cc(Cl)cc(CCCOc2ccc(Cl)cc2)c1OCC1C[C@@H](O)CC(=O)O1 (stereo partly drawn)
Relative potency [3]: 87 | Cholesterol [5]: 25.2% | Change [17]: -2%

CC(C)c1cc(-c2ccccc2)nc(-c2ccc(F)cc2)c1/C=C/[C@@H](O)C[C@@H](O)CC(=O)O
IC50 [1]: 3 nM

CC(=O)[O-].CC(C)c1c(OC[C@@H](O)C[C@@H](O)CC(=O)[O-])c(C(C)C)c(C(C)C)c(O)c1-c1ccc(F)cc1.[Na+].[Na+]
Relative potency [8]: < 0.1 | IC50 [2]: 4.1 nM | Change [15]: -12% | Relative potency [4]: 1200 | inhibition [10]: < 10% | Relative potency [11]: 2 | IC50 [12]: 6000 nM

Cc1cc(-c2ccccc2)nc(-c2ccc(F)cc2)c1/C=C/[C@@H](O)C[C@@H](O)CC(=O)O
IC50 [1]: 38 nM

CCOC(=O)C(C)(C)Oc1ccc(Cl)cc1 [CLOFIBRATE]
Change [18]: 8% | Change [19]: -40% | Change [20]: -19% | Change [21]: -29% | Change [22]: 15%

CC(C)(C)c1cc(C(C(=O)O)c2cc(C(C)(C)C)c(O)c(C(C)(C)C)c2)cc(C(C)(C)C)c1O [TERBUFICIN]
Relative potency [8]: 100 | IC50 [12]: 110 nM
